Measured values from ChEMBL document CHEMBL4689842, “EUbOPEN Chemogenomics Library wave 1” (2021).

Test system: HEK-293T
Assay: Multiplex assay against HEK293T;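 for Population Tubulin-Different-Phenotype (%): share of the cells with healthy nuclei that show this phenotype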
Assay type: toxicity, cell-based
Details: human
Procedure, shortened: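 At seeding, live cells were stained with Hoechst33342, BioTracker Green Microtubule Cytoskeleton Dye, MitoTracker Red and Annexin V Alexa Fluor 680. After compound addition they were imaged on a CQ1 microscope at 37°C and 5% CO2, and CellPathfinder machine-learning gating sorted them into Hoechst high-intensity objects or normal cells, with normal cells further split into healthy, pyknosed or fragmented nuclei and pyknosed cells into mitotic or apoptotic. Tubulin, mitochondrial-mass and membrane-permeability phenotypes are given as per cents of cells with healthy nuclei.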

[1] = 12 h, 1 µM, compound concentration 1 uM, replicate 1
[2] = 12 h, 1 µM, compound concentration 1 uM, replicate 2
[3] = 12 h, 10 µM, compound concentration 10 uM, replicate 1
[4] = 12 h, 10 µM, compound concentration 10 uM, replicate 2
[5] = 24 h, 1 µM, compound concentration 1 uM, replicate 1
[6] = 24 h, 1 µM, compound concentration 1 uM, replicate 2
[7] = 24 h, 10 µM, compound concentration 10 uM, replicate 1
[8] = 24 h, 10 µM, compound concentration 10 uM, replicate 2
[9] = 48 h, 1 µM, compound concentration 1 uM, replicate 1
[10] = 48 h, 1 µM, compound concentration 1 uM, replicate 2
[11] = 48 h, 10 µM, compound concentration 10 uM, replicate 1
[12] = 48 h, 10 µM, compound concentration 10 uM, replicate 2

`O=C(Nc1ccc(-n2nc(-c3cccnc3)cc2C(F)(F)F)cn1)c1ccc(-c2ccccc2)c(F)c1` [BI 2049] was tested, and the “Population Apoptotic (%)” value [1] was 46%, the “Population Fragmented Nuclei (%)” value [1] was 22% and the “Population Healthy Nuclei (%)” value [1] was 24%. The “Population Hoechst High Intensity Objects (%)” value [1] was 21%, the “Population Membrane Permeable-Phenotype (%)” value [1] was 0% and the “Population Mitochondria Different-Phenotype (%)” value [1] was 60%. For the same compound, the “Population Mitotic Cells (%)” value [1] was 53%, the “Population Normal (%)” value [1] was 78% and the “Population Pyknosed Nuclei (%)” value [1] was 53%. For the same compound, the “Population Tubulin-Different-Phenotype (%)” value [1] was 10%, the “Total Cell Count” value [1] was 147 and the “Population Apoptotic (%)” value [2] was 3%. The “Population Fragmented Nuclei (%)” value [2] was 11%, the “Population Healthy Nuclei (%)” value [2] was 37% and the “Population Hoechst High Intensity Objects (%)” value [2] was 2%. For the same compound, the “Population Membrane Permeable-Phenotype (%)” value [2] was 3%, the “Population Mitochondria Different-Phenotype (%)” value [2] was 8% and the “Population Mitotic Cells (%)” value [2] was 96%. For the same compound, the “Population Normal (%)” value [2] was 97%, the “Population Pyknosed Nuclei (%)” value [2] was 51% and the “Population Tubulin-Different-Phenotype (%)” value [2] was 1%. For the same compound, the “Total Cell Count” value [2] was 166, the “Population Apoptotic (%)” value [3] was 63% and the “Population Fragmented Nuclei (%)” value [3] was 12%. For the same compound, the “Population Healthy Nuclei (%)” value [3] was 23%, the “Population Hoechst High Intensity Objects (%)” value [3] was 11% and the “Population Membrane Permeable-Phenotype (%)” value [3] was 3%. The “Population Mitochondria Different-Phenotype (%)” value [3] was 90%, the “Population Mitotic Cells (%)” value [3] was 36% and the “Population Normal (%)” value [3] was 88%. The “Population Pyknosed Nuclei (%)” value [3] was 64%, the “Population Tubulin-Different-Phenotype (%)” value [3] was 65% and the “Total Cell Count” value [3] was 254. For the same compound, the “Population Apoptotic (%)” value [4] was 12%, the “Population Fragmented Nuclei (%)” value [4] was 5% and the “Population Healthy Nuclei (%)” value [4] was 47%. For the same compound, the “Population Hoechst High Intensity Objects (%)” value [4] was 3%, the “Population Membrane Permeable-Phenotype (%)” value [4] was 9% and the “Population Mitochondria Different-Phenotype (%)” value [4] was 15%. For the same compound, the “Population Mitotic Cells (%)” value [4] was 88%, the “Population Normal (%)” value [4] was 96% and the “Population Pyknosed Nuclei (%)” value [4] was 47%. The “Population Tubulin-Different-Phenotype (%)” value [4] was 13%, the “Total Cell Count” value [4] was 276 and the “Population Apoptotic (%)” value [5] was 65%. For the same compound, the “Population Fragmented Nuclei (%)” value [5] was 25%, the “Population Healthy Nuclei (%)” value [5] was 30% and the “Population Hoechst High Intensity Objects (%)” value [5] was 26%. For the same compound, the “Population Membrane Permeable-Phenotype (%)” value [5] was 6%, the “Population Mitochondria Different-Phenotype (%)” value [5] was 59% and the “Population Mitotic Cells (%)” value [5] was 34%. For the same compound, the “Population Normal (%)” value [5] was 73%, the “Population Pyknosed Nuclei (%)” value [5] was 43% and the “Population Tubulin-Different-Phenotype (%)” value [5] was 31%. The “Total Cell Count” value [5] was 143, the “Population Apoptotic (%)” value [6] was 12% and the “Population Fragmented Nuclei (%)” value [6] was 7%. For the same compound, the “Population Healthy Nuclei (%)” value [6] was 73%, the “Population Hoechst High Intensity Objects (%)” value [6] was 4% and the “Population Membrane Permeable-Phenotype (%)” value [6] was 3%. The “Population Mitochondria Different-Phenotype (%)” value [6] was 6%, the “Population Mitotic Cells (%)” value [6] was 87% and the “Population Normal (%)” value [6] was 95%. For the same compound, the “Population Pyknosed Nuclei (%)” value [6] was 19%, the “Population Tubulin-Different-Phenotype (%)” value [6] was 4% and the “Total Cell Count” value [6] was 212. For the same compound, the “Population Apoptotic (%)” value [7] was 60%, the “Population Fragmented Nuclei (%)” value [7] was 12% and the “Population Healthy Nuclei (%)” value [7] was 27%. The “Population Hoechst High Intensity Objects (%)” value [7] was 13%, the “Population Membrane Permeable-Phenotype (%)” value [7] was 3% and the “Population Mitochondria Different-Phenotype (%)” value [7] was 82%. For the same compound, the “Population Mitotic Cells (%)” value [7] was 39%, the “Population Normal (%)” value [7] was 86% and the “Population Pyknosed Nuclei (%)” value [7] was 60%. The “Population Tubulin-Different-Phenotype (%)” value [7] was 53%, the “Total Cell Count” value [7] was 266 and the “Population Apoptotic (%)” value [8] was 5%. The “Population Fragmented Nuclei (%)” value [8] was 6%, the “Population Healthy Nuclei (%)” value [8] was 64% and the “Population Hoechst High Intensity Objects (%)” value [8] was 2%. The “Population Membrane Permeable-Phenotype (%)” value [8] was 6%, the “Population Mitochondria Different-Phenotype (%)” value [8] was 14% and the “Population Mitotic Cells (%)” value [8] was 94%. For the same compound, the “Population Normal (%)” value [8] was 97%, the “Population Pyknosed Nuclei (%)” value [8] was 29% and the “Population Tubulin-Different-Phenotype (%)” value [8] was 23%. For the same compound, the “Total Cell Count” value [8] was 339, the “Population Apoptotic (%)” value [9] was 54% and the “Population Fragmented Nuclei (%)” value [9] was 27%. The “Population Healthy Nuclei (%)” value [9] was 35%, the “Population Hoechst High Intensity Objects (%)” value [9] was 18% and the “Population Membrane Permeable-Phenotype (%)” value [9] was 2%. The “Population Mitochondria Different-Phenotype (%)” value [9] was 20%, the “Population Mitotic Cells (%)” value [9] was 46% and the “Population Normal (%)” value [9] was 81%. The “Population Pyknosed Nuclei (%)” value [9] was 37%, the “Population Tubulin-Different-Phenotype (%)” value [9] was 14% and the “Total Cell Count” value [9] was 166. For the same compound, the “Population Apoptotic (%)” value [10] was 11%, the “Population Fragmented Nuclei (%)” value [10] was 7% and the “Population Healthy Nuclei (%)” value [10] was 83%. For the same compound, the “Population Hoechst High Intensity Objects (%)” value [10] was 2%, the “Population Mitochondria Different-Phenotype (%)” value [10] was 3% and the “Population Mitotic Cells (%)” value [10] was 88%. The “Population Normal (%)” value [10] was 97%, the “Population Pyknosed Nuclei (%)” value [10] was 8% and the “Population Tubulin-Different-Phenotype (%)” value [10] was 6%. For the same compound, the “Total Cell Count” value [10] was 420, the “Population Apoptotic (%)” value [11] was 55% and the “Population Fragmented Nuclei (%)” value [11] was 14%. For the same compound, the “Population Healthy Nuclei (%)” value [11] was 28%, the “Population Hoechst High Intensity Objects (%)” value [11] was 18% and the “Population Membrane Permeable-Phenotype (%)” value [11] was 1%. For the same compound, the “Population Mitochondria Different-Phenotype (%)” value [11] was 52%, the “Population Mitotic Cells (%)” value [11] was 44% and the “Population Normal (%)” value [11] was 81%. The “Population Pyknosed Nuclei (%)” value [11] was 56%, the “Population Tubulin-Different-Phenotype (%)” value [11] was 40% and the “Total Cell Count” value [11] was 298. The “Population Apoptotic (%)” value [12] was 7%, the “Population Fragmented Nuclei (%)” value [12] was 6% and the “Population Healthy Nuclei (%)” value [12] was 82%. For the same compound, the “Population Hoechst High Intensity Objects (%)” value [12] was 2%, the “Population Membrane Permeable-Phenotype (%)” value [12] was 5% and the “Population Mitochondria Different-Phenotype (%)” value [12] was 4%. The “Population Mitotic Cells (%)” value [12] was 92%, the “Population Normal (%)” value [12] was 97% and the “Population Pyknosed Nuclei (%)” value [12] was 10%. The “Population Tubulin-Different-Phenotype (%)” value [12] was 21% and the “Total Cell Count” value [12] was 633.
